Experimental data from publication PMC6374747 (Biochemistry, 2018).
Blank lines part the entries; values can stand above or below the substance they belong to. Ends that are not written are not given here.

Assays:
[1] = ThT fluorescence aggregation assay; assay type: physicochemical; conditions: for Concentration at which amyloid-like aggregation was observed (ThT): pH 5.0, 20 mM NaOAc, 1–200 μM tested
How it was run: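 Peptide (199 μL; 200–1 μM at pH 5.0 in 20 mM NaOAc, or 200 μM in buffers of pH 3.0–7.0) was mixed with 1 μL ThT. Fluorescence was read at 37 °C (ex 444 nm, em 485 nm, 10 nm bandwidth) every 10 min for at least 15 h with gentle agitation. Signal was normalised to buffer plus ThT. Runs were done at least three times, each in triplicate; end point at 15 h.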

[2] = Seeded nucleation ThT aggregation assay; assay type: physicochemical; conditions: 40 μM peptide, 200 μL, pH 5.0; seeds of 5 or 7, 3–300 ng
How it was run: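 Seeds were prepared by centrifuging aggregated peptide (20000g, 30 min) and homogenising the pellet in 20 mM NaOAc to an estimated 0.1 mg/mL. ThT fluorescence was followed at 37 °C (ex 444 nm, em 485 nm) in kinetic mode.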

[3] = test system: marmoset EBV-BLCs and co-culture with lymphocytes; test: FACS-based immunotoxicity assay; assay type: cell-based, Callithrix jacchus; conditions: CellTrace-stained EBV-BLCs, 24 h, 30, 10, 3, 1 μg/mL tested
How it was run: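 EBV-BLCs were prestained with CellTrace for 20 min at RT and plated at 1 × 10^3 cells/well. Peptide (30, 10, 3, 1 μg/mL; medium as negative control) was added for 1 h at 37 °C, 5% CO2, in medium with 10% FCS. Freshly thawed axillary lymph node mononuclear cells from an EAE marmoset were then added at 1 × 10^5 cells/well for 24 h. Cells were stained with a live/dead marker and AnnexinV-APC, then fixed in 1% PFA/AnnexinV binding buffer. CellTrace+ and CellTrace– gates were each gated for AnnexinV and live/dead. Non-co-cultured lymphocytes served as control.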

Human EBV-infected BLCs = test: Immunofluorescence microscopy of bioorthogonal peptides; assay type: cell-based; conditions: for Intracellular aggregation in EBV-infected BLCs (within LC3 positive vesicles): 6.2 and 25 μM (also 3.1, 12.5 μM), 48 h, serum-free, CuAAC Alexa647-azide; for Aggregates in the absence of cells (CuAAC with Alexa647-azide): serum-free medium, no cells
How it was run: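 Human BSM EBV-lymphoblastoid cells (1.5 × 10^6/well) were incubated with peptide (6.25 or 25 μM; medium as control) in serum-free R0 medium at 37 °C. Cytospins (5 × 10^4 cells, 28g, 3 min) were air-dried, stored at −80 °C, and PFA-fixed. Staining: anti-LC3 1:20 overnight at 4 °C, then anti-mouse FITC 1:400. Peptide was detected by CuAAC (0.064 mM CuSO4, 0.038 mM ascorbate, 0.25 mM THPTA, AF647-azide 1:160, 100 mM Tris pH 8.0, 1 h, RT, dark). DAPI mounting; fluorescence microscopy.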

Substance: MOG31-55(NArg3) (NATGMEVGWYRPPFSRVVHLYRNGK; UniProt Q16653 60-84, looked up, fragment) [Peptide 9]
Aggregation of elongated MOG31–55 peptides (ThT) ([1]; pH 5.0, 37 °C, 1–200 μM): Neither 9 nor 10 aggregated

Substance: MOG35-55(Arg3) (MEVGWYRPPFSRVVHLYRNGK-NH2; not fully specified; UniProt Q16653 64-84, looked up, fragment) [Peptide 1]
Aggregation kinetics on seeding (ThT) [2]: no aggregation was observed
Aggregation at any pH or any concentration tested (ThT) ([1]; pH 3.0–7.0 at 200 μM, 1–200 μM at pH 5.0, 37 °C): did not show any aggregation

Substance: MOG35-55(Cit46) [Peptide 3]
Concentration at which amyloid-like aggregation was observed (ThT) ([1]; 37 °C): > 4 µM
Aggregation at a final concentration of 1 μM (ThT) ([1]; pH 5.0, 37 °C): but not at a final concentration of 1 μM

Substance: MOG31-55(Pg_Cit46&Cit52) [Peptide 12]
Concentration giving increased level of apoptosis (Annexin V) [3]: > 1000 ng/mL
Intracellular aggregation in EBV-infected BLCs (within LC3 positive vesicles) (Human EBV-infected BLCs): large agglomerates
Aggregates in the absence of cells (CuAAC with Alexa647-azide) (Human EBV-infected BLCs): large aggregates

Substance: MOG31-55(Pg_Cit41&46) [Peptide 11]
Concentration giving increased level of apoptosis (Annexin V) [3]: > 1000 ng/mL
Intracellular aggregation in EBV-infected BLCs (within LC3 positive vesicles) (Human EBV-infected BLCs): small spheres
Aggregates in the absence of cells (CuAAC with Alexa647-azide) (Human EBV-infected BLCs): large aggregates

Continued, values first:

Concentration at which amyloid-like aggregation was observed (ThT) ([1]; 37 °C): > 4 µM
Substance: MOG35-55(Cit41) [Peptide 2]

Aggregation at pH 6 compared to pH 5 (ThT) ([1]; 200 μM, 37 °C): ~3 fold
Aggregation at pH 7 compared to pH 5 (ThT) ([1]; 200 μM, 37 °C): ~4 fold
Concentration at which amyloid-like aggregation was observed (ThT) ([1]; 37 °C): > 4 µM
Aggregation at a final concentration of 1 μM (ThT) ([1]; pH 5.0, 37 °C): but not at a final concentration of 1 μM
Substance: MOG35-55(Cit3) [Peptide 8]

Concentration at which amyloid-like aggregation was observed (ThT) ([1]; 37 °C): aggregation at all concentrations tested
Substance: MOG35-55(Cit41&Cit52) [Peptide 6]
